# Measured values published in ChEMBL document CHEMBL4033786, “Discovery of Novel 1-Cyclopentenyl-3-phenylureas as Selective, Brain Penetrant, and Orally Bioavailable CXCR2 Antagonists” (J Med Chem, 2018).
# Columns and labels:
# [1] = molecular target: T1, C-X-C chemokine receptor type 2 (Homo sapiens, UniProt P25025); experiment: Antagonist activity at TEV protease cleavage site linked GAL4-VP16-fused recombinant human CXCR2 expressed in cells assessed as inhibition of […] human CXCL1-stimulated beta-arrestin recruitment by CCF4-AM-fluorescence based FRET assay; type: cell-based; details: read-out: pIC50 (converted)
# T1 sequence (P25025 whole entry): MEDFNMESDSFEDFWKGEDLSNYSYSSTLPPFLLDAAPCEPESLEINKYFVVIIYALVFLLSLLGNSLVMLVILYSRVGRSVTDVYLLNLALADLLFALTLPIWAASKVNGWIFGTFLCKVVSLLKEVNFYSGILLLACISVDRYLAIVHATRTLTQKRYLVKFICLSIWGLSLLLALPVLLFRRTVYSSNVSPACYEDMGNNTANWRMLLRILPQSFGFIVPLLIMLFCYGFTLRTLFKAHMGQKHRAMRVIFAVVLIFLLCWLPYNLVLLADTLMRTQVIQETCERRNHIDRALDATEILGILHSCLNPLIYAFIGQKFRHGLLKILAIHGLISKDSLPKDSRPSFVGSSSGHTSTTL
# How it was run: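 Stable cell line expressing recombinant human CXCR2 linked to a TEV site and Gal4-VP16. Cells were starved 24 h at 37 °C, 5% CO2, then resuspended at ~200,000 cells/mL. They were given compound in DMSO (concentration-response), stimulated with 80 nM hCXCL1 and incubated overnight at 37 °C. CCF4-AM substrate was then added for 2 h at RT in the dark.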
# [2] = Passive permeability in MDCK2-MDR1 cells transduced with BacMam2-BCRP at 3 uM after 90 mins by Transwell assay; type: ADME, cell-based, Canis lupus familiaris, MDCK-MDR1; details: dog; read-out: permeability
# How it was run: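 MDCKII-MDR1 cells transduced with BacMam2-BCRP and grown in Transwells. Compound at 3 μM, in duplicate, was incubated 90 min A→B (and B→A) with and without GF120918 (5 μM, dual P-gp/BCRP inhibitor). Passive permeability (Pexact, nm/s) was calculated by an equation from earlier work. The permeability ratio is A→B permeability with GF120918 over A→B permeability without it.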
# [3] = molecular target: T1, C-X-C chemokine receptor type 2; experiment: Antagonist activity at CXCR2 in human whole blood assessed as inhibition of GROalpha-stimulated CD11b upregulation preincubated for 15 mins followed by GROalpha stimulation measured after 15 mins by FITC-staining based FACS analysis
# [4] = Efflux ratio of passive permeability in MDCK2-MDR1 cells transduced with BacMam2-BCRP at 3 uM after 90 mins by Transwell assay; type: ADME, cell-based, Canis lupus familiaris, MDCK-MDR1; details: dog
# How it was run: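 MDCKII-MDR1 cells transduced with BacMam2-BCRP in Transwells. Compound at 3 μM was measured in duplicate, A→B and B→A, after 90 min, with and without 5 μM GF120918. ER = B→A/A→B permeability without inhibitor. System qualified with amprenavir and dantrolene ERs.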
# [5] = Solubility of compound in fasted state simulated intestinal fluid measured after 4 hrs; type: physicochemical
# How it was run: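 Solubility in FaSSIF, read after 4 h incubation.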
SMILES,IC50 [1] [nM],"Papp at 1.5 h, 3 µM [2] [×10⁻⁶ cm/s]",IC50 [3] [nM],"efflux ratio at 1.5 h, 3 µM [4]",solubility at 4 h [5] [µg/mL]
CC(C)S(=O)(=O)c1c(Cl)ccc(NC(=O)NC2CCCC23CC3)c1O (racemic),39.8,,,,
CC1=CCC[C@H]1NC(=O)Nc1ccc(Cl)c(S(=O)(=O)C2CCN(CCF)CC2)c1O,0.631,21.2,200,7.3,288
CC(C)S(=O)(=O)c1c(Cl)ccc(NC(=O)Nc2cccc(F)c2Cl)c1O,0.398,,,,
O=C1CN(/N=C/c2ccc(-c3ccc([N+](=O)[O-])cc3)o2)C(O)=N1 [DANTROLENE],,,,> 5,
CC(C)S(=O)(=O)c1c(Cl)ccc(NC(=O)NC2CCOCC2)c1O,1260,,,,
CCC1CCCC1NC(=O)Nc1ccc(Cl)c(S(=O)(=O)C(C)C)c1O (racemic),63.1,,,,
CC(C)S(=O)(=O)c1c(Cl)ccc(NC(=O)NC2CCN(C)C2)c1O (racemic),> 10000,,,,
CC1=C(F)CCC1NC(=O)Nc1ccc(Cl)c(S(=O)(=O)C(C)C)c1O (racemic),1.58,,,,
CC(C)S(=O)(=O)c1c(Cl)ccc(NC(=O)NC2CCCCC2)c1O,50.1,,,,
CC1CCC(NC(=O)Nc2ccc(Cl)c(S(=O)(=O)C(C)C)c2O)C1 (racemic),200,,,,
CC(C)S(=O)(=O)c1c(Cl)ccc(NC(=O)NC2CCCC2(C)C)c1O (racemic),158,,,,
CC1=CCC[C@H]1NC(=O)Nc1ccc(Cl)c(S(=O)(=O)C(C)(C)CN(C)C)c1O,126,,,,395
CC1CCCC1NC(=O)Nc1ccc(Cl)c(S(=O)(=O)C(C)C)c1O (racemic),10,,,,
CC(C)CN(C[C@@H](O)[C@H](Cc1ccccc1)NC(=O)O[C@H]1CCOC1)S(=O)(=O)c1ccc(N)cc1,,,,> 12,
CC1=C(Cl)CCC1NC(=O)Nc1ccc(Cl)c(S(=O)(=O)C(C)C)c1O (racemic),3.16,,,,
CC(C)S(=O)(=O)c1c(Cl)ccc(NC(=O)NC2CCCOC2)c1O (racemic),631,,,,
CC1=CCC[C@H]1NC(=O)Nc1ccc(Cl)c(S(=O)(=O)C2CCN(C3CCC3)CC2)c1O,0.398,32,501,3.3,491
CC(C)S(=O)(=O)c1c(Cl)ccc(NC(=O)NC2CCN(C)CC2)c1O,> 10000,,,,

SMILES,IC50 [1] [nM],"Papp at 1.5 h, 3 µM [2] [×10⁻⁶ cm/s]",IC50 [3] [nM],"efflux ratio at 1.5 h, 3 µM [4]",solubility at 4 h [5] [µg/mL]
CC1=CCC[C@H]1NC(=O)Nc1ccc(Cl)c(S(=O)(=O)C2(CF)CCOCC2)c1O,1.26,21.8,251,18.7,14.9
CC1=CCCCC1NC(=O)Nc1ccc(Cl)c(S(=O)(=O)C(C)C)c1O (racemic),12.6,,,,
CC1=CCC[C@H]1NC(=O)Nc1ccc(Cl)c(S(=O)(=O)C(F)(F)CN(C)C)c1O,2,26.6,631,12.6,128
CC(C)S(=O)(=O)c1c(Cl)ccc(NC(=O)NC2C=CCCC2)c1O (racemic),10,,,,
CC(C)S(=O)(=O)c1c(Cl)ccc(NC(=O)NC2CCC3CC32)c1O (stereo not given),25.1,,,,
CC1=CCC[C@H]1NC(=O)Nc1ccc(Cl)c(S(=O)(=O)C2(C)CCN(C3CCC3)CC2)c1O,3.98,,,,139
CC1=CCC[C@H]1NC(=O)Nc1ccc(Cl)c(S(=O)(=O)C2CCN(CC(F)(F)F)CC2)c1O,316,,,,
CCC1(S(=O)(=O)c2c(Cl)ccc(NC(=O)N[C@@H]3CCC=C3C)c2O)CCOCC1,0.316,32.4,398,3.2,16
COC1CCCCC1NC(=O)Nc1ccc(Cl)c(S(=O)(=O)C(C)C)c1O (racemic),1580,,,,
CC1=CCC[C@H]1NC(=O)Nc1ccc(Cl)c(S(=O)(=O)C2(CCF)CCOCC2)c1O,31.6,33.7,,10.8,26.7
CC(C)S(=O)(=O)c1c(Cl)ccc(NC(=O)NC2C=CCC2)c1O (racemic),6.31,,,,
CO[C@@H]1CCC[C@H]1NC(=O)Nc1ccc(Cl)c(S(=O)(=O)C(C)C)c1O (racemic),251,,,,
CC(C)S(=O)(=O)c1c(Cl)ccc(NC(=O)NC2CCC=C2C(F)(F)F)c1O (racemic),25.1,,,,
CC(C)S(=O)(=O)c1c(Cl)ccc(NC(=O)NC2CCCC2)c1O,10,,,,
CC1CCCCC1NC(=O)Nc1ccc(Cl)c(S(=O)(=O)C(C)C)c1O (racemic),316,,,,
CC1=CCC[C@H]1NC(=O)Nc1ccc(Cl)c(S(=O)(=O)C(C)(C)C2CCOCC2)c1O,0.501,30.3,398,3.9,1.4
COCC(C)S(=O)(=O)c1c(Cl)ccc(NC(=O)N[C@@H]2CCC=C2C)c1O (stereo not given in full),1.26,28.2,398,3.2,72

# Continued, values first:
IC50 [1] [nM],"Papp at 1.5 h, 3 µM [2] [×10⁻⁶ cm/s]",IC50 [3] [nM],"efflux ratio at 1.5 h, 3 µM [4]",solubility at 4 h [5] [µg/mL],SMILES
316,,,,,O=C(Nc1ccc(Cl)c(S(=O)(=O)C2COC2)c1O)N[C@@H]1CCC=C1Cl
10,,,,,CC(C)S(=O)(=O)c1c(Cl)ccc(NC(=O)NC2CCCC=C2Cl)c1O (racemic)
10,,,,,CC(C)S(=O)(=O)c1c(Cl)ccc(NC(=O)NC2CCC=C2F)c1O (racemic)
501,,,,,CC(C)(CO)S(=O)(=O)c1c(Cl)ccc(NC(=O)N[C@H]2CCC=C2Cl)c1O
1,,,,,CC(C)S(=O)(=O)c1c(Cl)ccc(NC(=O)NC2CCC=C2Cl)c1O (racemic)
0.251,7.2,,26.8,15.1,CC1=CCC[C@H]1NC(=O)Nc1ccc(Cl)c(S(=O)(=O)[C@@H]2CC[C@@H](O)C2)c1O
2.51,17.7,,9.4,59,CC1=CCC[C@H]1NC(=O)Nc1ccc(Cl)c(S(=O)(=O)C2CCN(CC(F)F)CC2)c1O
3.98,,,,,CC(C)(CO)S(=O)(=O)c1c(Cl)ccc(NC(=O)N[C@@H]2CCC=C2Cl)c1O
1,12.4,,25.5,127,CC1=CCC[C@H]1NC(=O)Nc1ccc(Cl)c(S(=O)(=O)C2CC3(COC3)C2)c1O
0.251,,,,,CC(C)(CCO)S(=O)(=O)c1c(Cl)ccc(NC(=O)N[C@@H]2CCC=C2Cl)c1O
1.26,31.8,126,3.8,33.2,CC1=CCC[C@H]1NC(=O)Nc1ccc(Cl)c(S(=O)(=O)C2(C)CCOC2)c1O (stereo not given in full)
0.794,28.1,,7,39,CC1=CCC[C@H]1NC(=O)Nc1ccc(Cl)c(S(=O)(=O)C2(F)CCOC2)c1O (stereo not given in full)
79.4,,,,,CC(C)(CCO)S(=O)(=O)c1c(Cl)ccc(NC(=O)N[C@H]2CCC=C2Cl)c1O
0.2,32.3,63.1,6.2,3.3,CC1=CCC[C@H]1NC(=O)Nc1ccc(Cl)c(S(=O)(=O)C2(F)CCOCC2)c1O
100,,,,,O=C(Nc1ccc(Cl)c(S(=O)(=O)C2(F)CCOCC2)c1O)N[C@H]1CCC=C1Cl
0.501,,,,,O=C(Nc1ccc(Cl)c(S(=O)(=O)C2(F)CCOCC2)c1O)N[C@@H]1CCC=C1Cl
0.501,53.2,200,3.4,6.1,CC1=CCC[C@H]1NC(=O)Nc1ccc(Cl)c(S(=O)(=O)C2(C)CCOCC2)c1O
0.251,29.6,,3.2,7,CC1=CCC[C@H]1NC(=O)Nc1ccc(Cl)c(S(=O)(=O)C(C)(C)C2COC2)c1O
2510,,,,,O=C(Nc1ccc(Cl)c(S(=O)(=O)C2COC2)c1O)N[C@H]1CCC=C1Cl
2,26.7,200,3.4,4.1,CC1=CCC[C@H]1NC(=O)Nc1ccc(Cl)c(S(=O)(=O)C2(C)CCCOC2)c1O (stereo not given in full)
1.58,26.3,251,9.6,13.7,CC1=CCC[C@H]1NC(=O)Nc1ccc(Cl)c(S(=O)(=O)C2CCCOC2)c1O (stereo not given in full)
0.398,,,,,CC1=CCCC1NC(=O)Nc1ccc(Cl)c(S(=O)(=O)C(C)C)c1O (racemic)
